# From PubChem
# L major viab: Leishmania major promastigote growth inhibition. Leishmania major promastigotes, resazurin fluorescence viability. inhibition, % at 10 µM. 9% of 200,000 active;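 further: promastigotes grown with compound for 44 hours at 28 °C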
# G6PDH counter: counter-screen for G6PDH assay hits: L. mesenteroides G6PDH inhibition | Purified L. mesenteroides G6PDH, diaphorase/resazurin coupled fluorescence, 45 min | inhibition, % at 5 µM | 0.12% of 200,000 active
# DTT redox prof: compounds producing H2O2 with reducing agent – biochemical, NIH compound library profiling, artefact control for MLSCN library redox annotation, primary screen; DTT-dependent redox cycling H2O2, phenol red/HRP absorbance; 100% = 100 µM peroxide control, 0% = buffer; activation, % at 10 µM; 0.03% of 200,000 active; AID 878;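 active means activation of at least 50% relative to the plate's high and low controls in the primary single-dose screen; inactive means activation below 50%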;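 further: compound incubated with DTT at 0.8 mM final as the reducing agent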
# Diaph act CS: counter-screen for diaphorase-based assays: diaphorase activators and chemical reducers; AID 1229; activation factor at 20 µM; 0.005% of 190,000 active; Diaphorase/resazurin coupled assay, resorufin fluorescence, 16 min; active compounds read high; 1 = vehicle wells, 0 = NADH-free wells;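 active means diaphorase activity raised at least twofold by the compound at 20 µM; inactive means activation factor below 2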
#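 Material: Clostridium kluyveri diaphorase, purified enzyme; Quantity: enzyme 0.07 U/mL final; Medium: HEPES pH 7.4 buffer with MgCl2 and Tween 20; Dosing: single compound dose of 20 µM, 1% DMSO final; Schedule: 16 min reaction at room temperature; Measured by: red resorufin fluorescence at 544/590 nm excitation/emission.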
# Diaphorase inh: inhibits diaphorase or chemically oxidizes, flagging diaphorase assay artifacts | inhibition, % at 20 µM | 0.69% of 190,000 active | AID 1217 | diaphorase resazurin-to-resorufin fluorescence, NADH, 16 min; bacterial (C. kluyveri) enzyme, not human;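 active means primary screen inhibition at 20 µM above a set limit, cut at about 50% in these data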;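 further: plate controls were DMSO with full reaction for no effect and wells lacking NADH for full effect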
#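 material = Clostridium kluyveri diaphorase enzyme | amount = 0.14 U/mL diaphorase, enzyme working solution | schedule = incubation 16 min, room temperature | detection = fluorescence of resorufin formed from resazurin, Ex 544/Em 590 nm | benchmarks = positive control minus NADH, DMSO neutral control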
# PfGluPho inh: PfG6PD (Plasmodium falciparum) enzyme inhibition | PfGluPho enzyme, NADPH resazurin-diaphorase fluorescence | inhibition, % at 20 µM | 0.78% of 350,000 active | AID 504690;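 active means inhibition reaching at least a set limit at 20 µM in the primary screen, cut at about 59% in these data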;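 further: 0% = DMSO wells with substrate and 100% = DMSO wells lacking glucose-6-phosphate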
# The depositor's hits bear a star; . = no result shown. The entries come from a sample that favours hits as a whole. Unless noted, no stated cut-off is given here; in the data, active means inhibition above about 50%; inactive means the rest.
SMILES,L major viab,G6PDH counter,DTT redox prof,Diaph act CS,Diaphorase inh,PfGluPho inh
COc1cccc(C=Nc2cc(C)on2)c1O,-8,2,-1,0.9,6,16
Cc1cc(C(=O)CN2CCCC2)c(C)n1-c1ccc(Cl)cc1,53*,0,-2,1,0,-1
Cc1nc2c3cc(F)ccc3n(Cc3ccccc3F)c2s1,-3,0,0,0.9,9,-1
CC(=O)Nc1cccc(C(=O)/C=C/c2ccc(Br)cc2)c1,100*,-1,.,0.7,26,-1
Cc1ccc(S(=O)(=O)N2CCN(C3CC(=O)N(Cc4ccccc4)C3=O)CC2)cc1C (centres undefined),93*,5,2,0.7,32,-19
Cc1ccc(S(=O)(=O)NCCNC(=O)c2ccc(C)nc2)cc1,.,.,.,.,.,-17
CCOc1cc(/C=N/n2cnnc2)ccc1OCC(=O)Nc1ccccc1OC,1,4,4,0.9,5,-47
COC(=O)c1cc(=O)n(Cc2ccco2)c(=Nc2ccc(F)cc2)s1,96*,6,0,0.8,18,4
Clc1cccc(OCCN2CCNCC2)c1,100*,4,0,0.8,16,-3
CCOC(=O)C1CCCN(CCC(=O)Nc2ccccc2)C1 (centres undefined),-3,-3,-3,1,4,-2
Cc1ccc(C)c(NC(=O)CSc2ccc(-c3ccco3)nn2)c1,55*,-9,0,1,4,-6
COc1ccc(NC(=S)Nc2ccc(C)c(S(=O)(=O)N3CCCCC3)c2)cc1,76*,-8,1,0.9,10,.
Cc1cc(C)nc(NC(=NCCc2c[nH]c3ccccc23)NC(=O)Nc2ccc(Cl)cc2)n1,73*,-17,0,0.8,19,13
O=C(CNC(=O)c1ccco1)NCC(=O)OCC(=O)c1ccc(Cl)c([N+](=O)[O-])c1,.,.,.,.,.,-91
COc1ccccc1NS(=O)(=O)c1cc(N/C(=N\S(=O)(=O)c2ccccc2)c2ccc(F)cc2)ccc1Cl,99*,12,0,0.8,20,-6
CC1CC(C)CN(C(=O)C2CCC(CNS(=O)(=O)c3ccccc3)CC2)C1 (centres undefined),.,.,.,.,.,-3
NC(=O)c1ccc(-c2nnn(CC(=O)Nc3cccc(S(=O)(=O)N4CCCC4)c3)n2)cc1,.,.,.,.,.,-8
COc1ccc(NC(=O)c2c3c(nc4ccccc24)CCN(Cc2ccccc2)C3)c(OC)c1,2,-1,-1,0.8,16,-7
COc1ccc(-n2nc([N+](=O)[O-])c(=NCCc3ccc(C)cc3)n2O)cc1,80*,5,0,1,2,22
Cc1ccc2c(CN3CCN(Cc4ccc5c(c4)OCO5)CC3)cc(=O)oc2c1C,73*,-3,0,1,0,10
COc1ccc(-c2nnc(SCC(=O)N(Cc3ccccc3)C(C)(C)C)o2)cc1OC,57*,11,3,0.7,32,11
COc1ccc(Cl)cc1NC(=O)CN(C)C(=O)Cn1cnc2c1c(=O)n(C)c(=O)n2C,.,.,.,.,.,0
Cc1ccc(NC(=O)c2nn(C34CC5CC(CC(C5)C3)C4)cc2[N+](=O)[O-])cc1,59*,5,-5,1,2,7
CN(C)CCCOc1ccc(Cl)cc1Br,62*,5,0,0.9,8,-9
Cc1cc(=O)oc2cc(NC(=O)CCOc3ccccc3)ccc12,.,.,.,.,.,0
SMILES,L major viab,G6PDH counter,DTT redox prof,Diaph act CS,Diaphorase inh,PfGluPho inh
COc1ccc(/C=N/n2c(SC)nnc2-c2ccccc2)cc1C,63*,8,0,0.9,15,-16
CS(=O)(=O)c1ccc(Cl)c(NC(=O)CSc2nc3ccccc3c(=O)n2CCCN2CCOCC2)c1,85*,8,0,0.9,8,-16
O=C(COc1cccc(F)c1)Nc1ccc2[nH]c(=O)[nH]c2c1,-3,10,0,0.4,55*,6
COCCNCCOCCOc1ccc(Cl)c(C)c1,100*,4,0,1,5,-21
CC(NC(=O)C12CC3CC(CC(C3)C1)C2)c1ccc(F)cc1 (centres undefined),.,.,.,.,.,-1
COc1cccc(C2CC(c3ccccc3)=NN2S(=O)(=O)c2ccc(C)cc2)c1OC (centres undefined),61*,1,0,0.9,12,-6
COc1ccc(OC)c(NC(=O)COC(=O)c2c3c(nc4ccccc24)CCCC3)c1,9,-1,2,0.7,31,10
CCOC(=O)C1CCN(CC(O)COc2ccc(C(C)(C)CC)cc2)CC1 (centres undefined),97*,8,-2,0.8,15,-5
Cc1cc(C(=O)O)cc(S(=O)(=O)NNC(=O)c2cccs2)c1C,.,.,.,.,.,-10
c1ccc(CNc2nc(-c3cccnc3)nc3ccccc23)cc1,.,.,.,.,.,13
Cc1cccc(N=Nc2ccc(O)c3ncccc23)c1,100*,10,0,0.9,12,-10
COc1ccc(NC(=O)CCCn2nc(C)c3c(C)n(-c4ccccc4)nc3c2=O)cc1OC,.,.,.,.,.,-3
COc1ccc(C(NC(=O)c2cccnc2)c2cc(Cl)c3cccnc3c2O)cc1OC (centres undefined),98*,-7,-9,0.8,16,-22
Oc1ccccc1N=Nc1ccccc1O,100*,3,5,1,-1,-37
Cc1cc(C)c2nc(N3CCC(C(=O)NCC4CCCO4)CC3)sc2c1 (centres undefined),.,.,.,.,.,3
COc1ccc(CN(C)Cc2nc3scc(-c4ccccc4)c3c(=O)[nH]2)cc1OC,63*,7,0,0.9,12,-10
COC(=O)c1ccc(CNC(=O)CN(CCC(C)C)S(=O)(=O)c2ccc3c(c2)OCCO3)cc1,56*,9,0,0.8,23,-4
Cc1ccc(NC(=O)CSc2nnc(-c3n[nH]c4ccccc34)n2-c2ccccc2)c(C)c1,53*,-10,0,0.9,14,-24
C=CCNCCOc1ccccc1-c1ccccc1,18,0,-1,0.9,10,-1
O=C(CN(C(=O)CNS(=O)(=O)c1ccccc1)c1ccc(F)cc1)NCc1ccco1,.,.,.,.,.,-6
Cc1ccccc1N/N=C1\CCCNC1=O,-7,19,1,0.9,8,10
N#CC(C#N)=C1C=CC=CN1/C(=C\c1ccco1)C(=O)c1ccc(-c2ccccc2)cc1,100*,-8,0,0.8,22,33
COCCN(CC(=O)Nc1cccc(S(=O)(=O)N2CCCC2)c1)Cc1nc2ccccc2c(=O)[nH]1,.,.,.,.,.,6
S=c1[nH]nc(-c2ccc3ccccc3n2)n1-c1ccc2ncccc2c1,88*,-1,-1,0.6,40,35
O=C(/C=C/c1ccccc1)N1CCC(Cc2ccccc2)CC1,-4,-2,2,0.9,10,16
O=C(Nc1cccc(-c2cnc3ccccc3n2)c1)c1ccccc1,-5,2,-2,1,2,-12
